Results published in paper PMC3806060 (Journal of medicinal chemistry, 2013).
Blank lines part the entries; values can stand above or below the compound they belong to.

How the values were obtained:
[1] = system: H146 small-cell lung cancer cell line; assay: Cell growth inhibition assay; assay type: cell-based, Human
Bcl-2 [2] = biological target: T1, Bcl-2 (Homo sapiens, UniProt P10415); conditions: read-out: Ki, binding to Bcl-2; cited from earlier work
Bcl-xL [3] = biological target: T2, Bcl-xL (Homo sapiens, UniProt Q07817); conditions: read-out: Ki, binding to Bcl-xL; cited from earlier work
[4] = system: H146 small-cell lung cancer xenograft; conditions: 25 mg/kg, i.v., 5 days per week for 2 weeks; cited from earlier work
[5] = cited from earlier work
[6] = system: animal model of human cancer; conditions: cited from earlier work
Bcl-2 [7] = biological target: T1, Bcl-2; assay: FP based competitive binding assay, Bcl-2; conditions: versus 8
Bcl-xL [8] = biological target: T2, Bcl-xL; assay: FP based competitive binding assay, Bcl-xL; conditions: versus 8
Summary of the method: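 Competitive fluorescence-polarization assay for Bcl-xL: pre-incubated Bcl-xL (10 nM) and fluorescent probe (2 nM) with serial dilutions of test compound, room temperature, 2 h, gentle shaking. Millipolarization plotted against total compound concentration. IC50 obtained by nonlinear regression; Ki calculated from IC50.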

T1 sequence (P10415 whole entry): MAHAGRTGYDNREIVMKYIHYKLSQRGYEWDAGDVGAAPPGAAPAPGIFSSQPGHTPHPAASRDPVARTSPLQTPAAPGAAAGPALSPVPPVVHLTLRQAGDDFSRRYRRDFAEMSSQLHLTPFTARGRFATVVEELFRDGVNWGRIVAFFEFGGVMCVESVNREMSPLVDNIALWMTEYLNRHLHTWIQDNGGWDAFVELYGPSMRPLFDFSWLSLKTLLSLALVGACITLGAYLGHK
T2 sequence (Q07817 whole entry): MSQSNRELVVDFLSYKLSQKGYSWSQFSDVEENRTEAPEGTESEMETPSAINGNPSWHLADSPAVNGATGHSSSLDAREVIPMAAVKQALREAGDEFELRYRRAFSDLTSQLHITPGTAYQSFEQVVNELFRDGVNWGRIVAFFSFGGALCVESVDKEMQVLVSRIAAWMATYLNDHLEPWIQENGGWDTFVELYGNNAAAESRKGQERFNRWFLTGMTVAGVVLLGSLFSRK

Compound: CCn1c(C)c(C(=O)O)c(-c2cccc(N3CCN(c4ccc(NS(=O)(=O)c5ccc(N[C@H](CCN(C)C)CSc6ccccc6)c([N+](=O)[O-])c5)cc4)CC3)c2)c1-c1ccc(Cl)cc1 [Compound 5]
Times more potent than compound 4 in H146 cell growth inhibition ([1]; versus 4): 8 times
Ki (Bcl-2 [2]): < 1 nM
Ki (Bcl-xL [3]): < 1 nM
Antitumor activity in H146 xenograft model [4]: failed to achieve long-lasting tumor regression
Chemical stability [5]: excellent chemical stability

Compound: CCn1c(C)c(C(=O)O)c(-c2cccc(N3CCN(c4ccc(NS(=O)(=O)c5ccc(N[C@H](CCN6CCC(O)CC6)CSc6ccccc6)c(S(=O)(=O)C(F)(F)F)c5)cc4)CC3)c2)c1-c1ccc(Cl)cc1 [Compound 6, BM-957]
Ki (Bcl-2 [2]): < 1 nM
Ki (Bcl-xL [3]): < 1 nM
Tumor regression [6]: achieved tumor regression

Times less potent than compound 8 in binding to Bcl-2 (Bcl-2 [7]): 4 times
Times less potent than compound 8 in binding to Bcl-xL (Bcl-xL [8]): 2 times
Compound: Cc1c(C(N)=O)c(-c2cccc(N3CCN(c4ccc(NS(=O)(=O)c5ccc(N[C@H](CCN(C)C)CSc6ccccc6)c([N+](=O)[O-])c5)cc4)CC3)c2)c(-c2ccc(Cl)cc2)n1C [Compound 9, (R)-5-(4-Chlorophenyl)-4-(3-(4-(4-(4-(4-(dimethylamino)-1-(phenylthio)butan-2-ylamino)-3-nitrophenylsulfonamido)phenyl)piperazin-1-yl)phenyl)-1,2-dimethyl-1H-pyrrole-3-carboxamide]
Times less potent than compound 8 in H146 cell growth inhibition ([1]; versus 8): 6 times
